The record followed here is ChEMBL document CHEMBL4229344 (Eur J Med Chem, 2018).

In assay [1] the target is Mast/stem cell growth factor receptor Kit (Homo sapiens, UniProt P10721). The experiment in a line: Inhibition of c-KIT (unknown origin) using poly(4:1 Glu,Tyr) peptide as substrate preincubated for 1 hr followed by addition of ATP and measured after 30 mins by ADP-Glo bioluminescence assay.
Assay [2] deals with Serine/threonine-protein kinase Nek10 (Homo sapiens) (UniProt Q6ZWH5). The experiment in a line: Binding affinity to wild-type human partial length NEK10 (L488 to R809 residues) expressed in mammalian expression system assessed as residual binding level at 1 uM by Kinomescan method relative to control.
Assay [3] addresses Serine/threonine-protein kinase STK11 (Homo sapiens) (UniProt Q15831). The experiment in a line: Binding affinity to wild-type human full length LKB1 (M1 to Q433 residues) expressed in bacterial expression system assessed as residual binding level at 1 uM by Kinomescan method relative to control. The method in brief: (§1)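 Single-concentration (1 μM) competition-binding screen run by KINOMEscan against a panel of 468 purified kinases and mutants. The read-out is the relative binding activity of the test compound to each kinase.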

For assay [4], the target named is Dual specificity protein kinase CLK4 (Homo sapiens) (UniProt Q9HAZ1). The experiment in a line: Binding affinity to wild-type human partial length CLK4 (R135 to K481 residues) expressed in bacterial expression system assessed as residual binding level at 1 uM by Kinomescan method relative to control. The method in brief: (§2)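 Kinome-wide competition binding screen against a panel of 468 purified kinases/mutants, with the test compound at a single concentration of 1 μM. Read-out is the relative binding activity of each kinase in the presence of compound.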

Assay [5] has as its system Receptor-type tyrosine-protein kinase FLT3 (Homo sapiens), P36888 [UNDEFINED MUTATION]. The experiment in a line: Binding affinity to human partial length FLT3 ITD/F691L double mutant expressed in bacterial expression system assessed as residual binding level at 1 uM by Kinomescan method relative to control. The method in brief: (§3)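 Kinome-wide single-concentration binding screen (KINOMEscan) at 1 μM against a panel of 468 purified kinases and mutants. Read-out is relative binding of each kinase compared with control. Selectivity across the panel was summarised as an S(10) score.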

Assay [6] deals with Serine/threonine-protein kinase TBK1 (Homo sapiens) (UniProt Q9UHD2). The experiment in a line: Binding affinity to wild-type human full length TBK1 (M1 to L729 residues) expressed in mammalian expression system assessed as residual binding level at 1 uM by Kinomescan method relative to control. The method in brief: (§4)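 Single-concentration KINOMEscan (DiscoverX) binding screen at 1 μM against a panel of 468 purified kinases and mutants. The read-out is binding relative to control.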

In assay [7] the test system is Phosphatidylinositol 4,5-bisphosphate 3-kinase catalytic subunit alpha isoform (Homo sapiens), P42336 [E545K]. The experiment in a line: Binding affinity to human partial length PIK3CA E545K mutant (R108 to N1068 residues) expressed in mammalian expression system assessed as residual binding level at 1 uM by Kinomescan method relative to control. The method in brief:
as §3

Assay [8] concerns Receptor-type tyrosine-protein kinase FLT3 (Homo sapiens), P36888 [UNDEFINED MUTATION]. Put plainly: Binding affinity to human partial length FLT3 ITD mutant expressed in bacterial expression system assessed as residual binding level at 1 uM by Kinomescan method relative to control. The essentials: as §3
Another assay relates to EOL1. Put plainly: Antitumor activity against human EOL-1 cells engrafted in ip dosed NOD-SCID mouse assessed as reduction of cell density in bone marrow administered 3 weeks post cell inoculation by FACS analysis. It is filed as functional, organism-based. The essentials:
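Daily i.p. dosing started 3 weeks after inoculation at 7.5, 15 or 30 mg/kg/day. Mice monitored daily and euthanized when moribund or at hind-limb paralysis. Bone marrow cells, after red-cell lysis, stained with PE anti-HLA-ABC and counted by flow cytometry.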

Assay [9] deals with Phosphatidylinositol 3-kinase C2 domain-containing subunit gamma (Homo sapiens) (UniProt O75747). Put plainly: Binding affinity to wild-type human partial length PIK3C2G (M1 to I1446 residues) expressed in mammalian expression system assessed as residual binding level at 1 uM by Kinomescan method relative to control.
In assay [10] the target is Mitogen-activated protein kinase 4 (Homo sapiens) (UniProt P31152). The experiment in a line: Binding affinity to wild-type human partial length ERK4 (M1 to L365 residues) expressed in bacterial expression system assessed as residual binding level at 1 uM by Kinomescan method relative to control. The method in brief: as §2
Assay [11] deals with Testis-specific serine/threonine-protein kinase 1 (Homo sapiens) (UniProt Q9BXA7). Put plainly: Binding affinity to wild-type human full length TSSK1B (M1 to Q367 residues) expressed in bacterial expression system assessed as residual binding level at 1 uM by Kinomescan method relative to control. The method in brief:
as §4

The target of assay [12] is Myosin-IIIa (Homo sapiens) (UniProt Q8NEV4). The experiment in a line: Binding affinity to wild-type human partial length MYO3A (M1 to K338 residues) expressed in bacterial expression system assessed as residual binding level at 1 uM by Kinomescan method relative to control. The essentials:
as §2

The target of assay [13] is Dual specificity protein kinase CLK2 (Homo sapiens) (UniProt P49760). Put plainly: Binding affinity to wild-type human partial length CLK2 (D144 to R498 residues) expressed in bacterial expression system assessed as residual binding level at 1 uM by Kinomescan method relative to control. The essentials: as §2
The target in assay [14] is Serine/threonine-protein kinase 35 (Homo sapiens) (UniProt Q8TDR2). Put plainly: Binding affinity to wild-type human partial length STK35 (G182 to A534 residues) expressed in bacterial expression system assessed as residual binding level at 1 uM by Kinomescan method relative to control.
The target of assay [15] is Serine/threonine-protein kinase Nek2 (Homo sapiens) (UniProt P51955). The experiment in a line: Binding affinity to wild-type human partial length NEK2 (M1 to K309 residues) expressed in bacterial expression system assessed as residual binding level at 1 uM by Kinomescan method relative to control. The method in brief: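 KINOMEscan competition binding against a panel of 468 purified kinases/mutants, compound tested at 1 μM; readout is relative binding activity versus control.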

In assay [16] the target is Fibroblast growth factor receptor 2 (Homo sapiens) (UniProt P21802). The experiment in a line: Binding affinity to wild-type human partial length FGFR2 (D457 to E769 residues) expressed in bacterial expression system assessed as residual binding level at 1 uM by Kinomescan method relative to control. The method in brief:
as §2

Assay [17] addresses Ephrin type-B receptor 4 (Homo sapiens) (UniProt P54760). Put plainly: Binding affinity to wild-type human partial length EPHB4 (H585 to G892 residues) expressed in bacterial expression system assessed as residual binding level at 1 uM by Kinomescan method relative to control.
Assay [18] deals with Serine/threonine-protein kinase Nek3 (Homo sapiens) (UniProt P51956). Put plainly: Binding affinity to wild-type human full length NEK3 (M1 to R506 residues) expressed in mammalian expression system assessed as residual binding level at 1 uM by Kinomescan method relative to control. The method in brief: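 KINOMEscan competition binding against 468 purified kinases/mutants, test compound at 1 µM; residual binding relative to control.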

Assay [19] addresses Tyrosine-protein kinase BTK (Homo sapiens) (UniProt Q06187). Put plainly: Binding affinity to wild-type human full length BTK (M1 to S659 residues) expressed in mammalian expression system assessed as residual binding level at 1 uM by Kinomescan method relative to control. The essentials:
as §1

The subject of assay [20] is Epidermal growth factor receptor (Homo sapiens), P00533 [T790M]. Put plainly: Binding affinity to human partial length EGFR T790M mutant (R669 to G1022 residues) expressed in mammalian expression system assessed as residual binding level at 1 uM by Kinomescan method relative to control. The essentials:
as §3

Sequence of Receptor-type tyrosine-protein kinase FLT3 (Homo sapiens), P36888 [UNDEFINED MUTATION] (P36888 whole entry, looked up, stated change not applied): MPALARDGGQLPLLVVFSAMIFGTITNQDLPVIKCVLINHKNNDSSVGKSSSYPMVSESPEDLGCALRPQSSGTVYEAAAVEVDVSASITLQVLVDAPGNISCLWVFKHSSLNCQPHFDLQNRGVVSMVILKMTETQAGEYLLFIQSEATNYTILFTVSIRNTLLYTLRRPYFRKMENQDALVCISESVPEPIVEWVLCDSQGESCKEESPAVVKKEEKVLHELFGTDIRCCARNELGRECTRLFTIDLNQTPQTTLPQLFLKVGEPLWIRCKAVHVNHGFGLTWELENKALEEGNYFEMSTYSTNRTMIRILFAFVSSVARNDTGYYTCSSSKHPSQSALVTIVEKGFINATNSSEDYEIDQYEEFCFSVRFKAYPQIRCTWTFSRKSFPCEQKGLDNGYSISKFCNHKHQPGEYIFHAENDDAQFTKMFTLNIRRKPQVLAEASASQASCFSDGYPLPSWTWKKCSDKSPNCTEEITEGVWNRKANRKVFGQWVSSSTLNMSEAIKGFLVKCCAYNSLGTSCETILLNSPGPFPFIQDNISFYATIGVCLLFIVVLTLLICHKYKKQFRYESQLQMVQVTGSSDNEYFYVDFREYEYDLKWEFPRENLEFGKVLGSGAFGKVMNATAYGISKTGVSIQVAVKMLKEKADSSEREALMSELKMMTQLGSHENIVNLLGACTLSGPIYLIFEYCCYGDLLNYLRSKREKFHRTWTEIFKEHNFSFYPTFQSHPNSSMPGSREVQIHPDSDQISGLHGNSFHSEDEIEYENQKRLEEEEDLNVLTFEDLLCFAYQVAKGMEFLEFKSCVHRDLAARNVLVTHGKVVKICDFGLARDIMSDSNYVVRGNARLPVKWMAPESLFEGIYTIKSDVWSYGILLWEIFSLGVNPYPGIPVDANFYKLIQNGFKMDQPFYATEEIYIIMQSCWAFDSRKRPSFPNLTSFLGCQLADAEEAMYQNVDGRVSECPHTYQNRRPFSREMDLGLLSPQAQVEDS
Sequence of Mitogen-activated protein kinase 4 (Homo sapiens) (P31152 whole entry, the tested form may be a part): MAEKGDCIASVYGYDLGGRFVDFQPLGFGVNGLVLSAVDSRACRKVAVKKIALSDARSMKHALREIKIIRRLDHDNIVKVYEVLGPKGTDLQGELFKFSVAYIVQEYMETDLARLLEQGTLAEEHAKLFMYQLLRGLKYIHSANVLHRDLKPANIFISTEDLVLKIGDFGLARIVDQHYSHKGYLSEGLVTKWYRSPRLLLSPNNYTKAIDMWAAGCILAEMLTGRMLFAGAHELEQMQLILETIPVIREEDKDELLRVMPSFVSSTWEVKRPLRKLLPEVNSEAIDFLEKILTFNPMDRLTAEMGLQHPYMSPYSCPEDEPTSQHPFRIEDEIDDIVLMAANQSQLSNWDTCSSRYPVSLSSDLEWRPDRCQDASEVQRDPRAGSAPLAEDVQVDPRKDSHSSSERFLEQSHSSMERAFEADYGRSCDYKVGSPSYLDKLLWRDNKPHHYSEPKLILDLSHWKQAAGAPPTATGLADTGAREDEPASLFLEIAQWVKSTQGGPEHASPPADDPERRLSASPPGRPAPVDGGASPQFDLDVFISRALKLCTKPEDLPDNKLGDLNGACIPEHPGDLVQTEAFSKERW
Sequence of Serine/threonine-protein kinase TBK1 (Homo sapiens) (Q9UHD2 whole entry, the tested form may be a part): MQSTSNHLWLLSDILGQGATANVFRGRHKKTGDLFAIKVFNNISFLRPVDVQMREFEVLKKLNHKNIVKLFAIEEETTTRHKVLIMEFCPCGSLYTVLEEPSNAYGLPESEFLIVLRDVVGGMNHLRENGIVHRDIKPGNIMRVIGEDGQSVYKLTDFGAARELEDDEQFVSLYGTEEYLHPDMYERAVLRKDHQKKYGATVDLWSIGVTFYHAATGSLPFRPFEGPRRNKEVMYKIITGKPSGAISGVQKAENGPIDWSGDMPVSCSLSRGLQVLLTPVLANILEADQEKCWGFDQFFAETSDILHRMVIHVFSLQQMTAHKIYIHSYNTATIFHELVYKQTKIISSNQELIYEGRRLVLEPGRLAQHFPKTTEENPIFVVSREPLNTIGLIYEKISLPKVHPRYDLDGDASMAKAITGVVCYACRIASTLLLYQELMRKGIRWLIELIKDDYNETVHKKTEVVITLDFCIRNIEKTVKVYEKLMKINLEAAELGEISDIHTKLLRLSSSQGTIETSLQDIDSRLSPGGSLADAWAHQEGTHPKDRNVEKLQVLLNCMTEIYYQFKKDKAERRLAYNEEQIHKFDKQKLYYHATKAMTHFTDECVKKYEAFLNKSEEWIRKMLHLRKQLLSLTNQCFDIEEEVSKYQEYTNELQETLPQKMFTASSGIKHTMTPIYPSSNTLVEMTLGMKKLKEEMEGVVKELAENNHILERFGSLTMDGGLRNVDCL
Sequence of Phosphatidylinositol 4,5-bisphosphate 3-kinase catalytic subunit alpha isoform (Homo sapiens), P42336 [E545K] (P42336 whole entry E545K, the tested form may be a part, canonical isoform): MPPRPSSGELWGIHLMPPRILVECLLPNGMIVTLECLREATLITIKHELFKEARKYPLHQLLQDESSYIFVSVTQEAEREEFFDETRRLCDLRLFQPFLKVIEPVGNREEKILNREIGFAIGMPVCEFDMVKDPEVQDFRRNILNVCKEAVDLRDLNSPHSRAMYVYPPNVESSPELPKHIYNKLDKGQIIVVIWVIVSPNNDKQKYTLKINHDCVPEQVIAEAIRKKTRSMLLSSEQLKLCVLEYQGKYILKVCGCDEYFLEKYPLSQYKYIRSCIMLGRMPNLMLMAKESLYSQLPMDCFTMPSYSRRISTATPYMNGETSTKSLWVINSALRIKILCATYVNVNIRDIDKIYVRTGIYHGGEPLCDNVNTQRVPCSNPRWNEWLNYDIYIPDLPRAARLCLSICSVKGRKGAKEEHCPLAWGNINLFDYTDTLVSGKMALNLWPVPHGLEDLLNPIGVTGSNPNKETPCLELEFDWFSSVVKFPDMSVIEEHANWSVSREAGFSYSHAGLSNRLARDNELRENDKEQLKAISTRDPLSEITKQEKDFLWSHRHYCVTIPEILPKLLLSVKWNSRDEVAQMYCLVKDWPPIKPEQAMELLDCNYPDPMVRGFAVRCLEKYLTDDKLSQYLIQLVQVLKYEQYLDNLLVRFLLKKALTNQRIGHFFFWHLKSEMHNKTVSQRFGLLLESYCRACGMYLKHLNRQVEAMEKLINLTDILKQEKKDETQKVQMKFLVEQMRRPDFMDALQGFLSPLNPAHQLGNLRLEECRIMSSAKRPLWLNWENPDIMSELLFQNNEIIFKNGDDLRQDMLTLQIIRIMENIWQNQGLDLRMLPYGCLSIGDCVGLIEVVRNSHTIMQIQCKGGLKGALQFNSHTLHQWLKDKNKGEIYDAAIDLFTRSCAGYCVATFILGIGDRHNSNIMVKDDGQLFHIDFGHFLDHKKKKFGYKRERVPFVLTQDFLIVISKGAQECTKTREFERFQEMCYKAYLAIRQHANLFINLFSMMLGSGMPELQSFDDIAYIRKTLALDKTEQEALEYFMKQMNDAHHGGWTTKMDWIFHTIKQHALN
Sequence of Ephrin type-B receptor 4 (Homo sapiens) (P54760 whole entry, the tested form may be a part): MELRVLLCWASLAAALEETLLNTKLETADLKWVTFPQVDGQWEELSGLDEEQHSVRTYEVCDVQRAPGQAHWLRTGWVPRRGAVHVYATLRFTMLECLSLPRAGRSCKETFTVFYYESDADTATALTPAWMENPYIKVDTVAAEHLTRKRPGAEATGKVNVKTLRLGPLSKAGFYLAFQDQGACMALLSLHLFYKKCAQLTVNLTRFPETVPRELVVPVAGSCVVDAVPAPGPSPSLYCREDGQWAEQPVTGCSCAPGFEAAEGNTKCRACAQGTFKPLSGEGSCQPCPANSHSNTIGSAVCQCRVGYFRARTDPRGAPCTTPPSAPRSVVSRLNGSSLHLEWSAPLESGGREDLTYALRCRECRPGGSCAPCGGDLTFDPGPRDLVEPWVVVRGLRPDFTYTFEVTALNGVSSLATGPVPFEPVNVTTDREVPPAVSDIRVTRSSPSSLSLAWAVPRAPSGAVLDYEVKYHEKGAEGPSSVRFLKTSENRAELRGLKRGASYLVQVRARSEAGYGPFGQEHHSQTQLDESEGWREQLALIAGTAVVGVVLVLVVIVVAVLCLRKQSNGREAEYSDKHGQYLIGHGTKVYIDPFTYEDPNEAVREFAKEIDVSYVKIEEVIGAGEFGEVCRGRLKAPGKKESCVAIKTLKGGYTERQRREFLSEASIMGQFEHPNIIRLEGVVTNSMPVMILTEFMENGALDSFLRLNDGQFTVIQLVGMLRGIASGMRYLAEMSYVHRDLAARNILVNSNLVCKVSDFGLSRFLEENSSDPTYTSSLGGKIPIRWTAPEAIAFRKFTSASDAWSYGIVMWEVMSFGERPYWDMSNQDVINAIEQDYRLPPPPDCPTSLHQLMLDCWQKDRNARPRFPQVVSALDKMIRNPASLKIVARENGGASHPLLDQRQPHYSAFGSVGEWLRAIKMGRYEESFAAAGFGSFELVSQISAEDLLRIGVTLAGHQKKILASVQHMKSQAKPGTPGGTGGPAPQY
Sequence of Serine/threonine-protein kinase Nek2 (Homo sapiens) (P51955 whole entry, the tested form may be a part): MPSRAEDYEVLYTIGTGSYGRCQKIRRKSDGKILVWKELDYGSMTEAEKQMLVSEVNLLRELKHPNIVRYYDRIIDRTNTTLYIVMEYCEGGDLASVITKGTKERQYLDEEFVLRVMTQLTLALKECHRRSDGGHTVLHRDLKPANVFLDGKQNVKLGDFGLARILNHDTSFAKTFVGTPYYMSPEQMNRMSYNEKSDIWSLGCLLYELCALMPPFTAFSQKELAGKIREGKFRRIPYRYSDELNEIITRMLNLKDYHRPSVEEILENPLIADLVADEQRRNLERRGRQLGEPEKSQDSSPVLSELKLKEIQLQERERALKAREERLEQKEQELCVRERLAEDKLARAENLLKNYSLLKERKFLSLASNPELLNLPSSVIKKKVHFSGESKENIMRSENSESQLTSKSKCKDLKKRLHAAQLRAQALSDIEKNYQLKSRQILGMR

For the compound `Cc1ccc(NC(=O)c2ccc(CN(CCN(C)C)C(=O)c3cccnc3)cc2)cc1Nc1nccc(-c2cccnc2)n1`, the IC50 in assay [1] was greater than 10 µM. The Activity in [2] came out at 100%; in assay [3], 99%; in assay [4] it was 66%; in assay [5], 100%; in [6] it was 86%; in assay [7], 87%. Further, the Activity in [8] was 81%; with EOL1, “Dose-dependent effect”; in assay [9] it was 100%; in assay [10], 89%; in assay [11], 99%; in assay [12], 92%. Further, the Activity amounted to 73% in assay [13]; 100% in [14]; 91% in assay [15]; 80% in assay [16]; 90% in assay [17]; 73% in assay [18]. Moreover, the Activity in [19] and in assay [20] was 100% in each case.
